# ChEMBL document CHEMBL5154772, “Biological Investigation of a Water-Soluble Isoginkgetin-Phosphate Analogue, Targeting the Spliceosome with In Vivo Antitumor Activity” (J Med Chem, 2022)
# Active and inactive are the calls of the source.
# Columns and labels:
# [1] = Toxicity in C57BL/6 mouse assessed as change in spleen weight at 250 mg/kg, ip administered as single dose and measured after 15 days (reference value: […]); assay type: organism-based; settings: in vivo, 360 h, time 15 day
# How it was run: (§1)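 Female C57BL/6 mice given one IP injection of 100 µL, at 50, 100, 250 or 500 mg/kg in sterile PBS, two mice per dose; PBS-injected controls. Behaviour checked right after and at 30 min. Body weight recorded every 2–3 days for 15 days, then liver, spleen and kidneys weighed.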
# [2] = Tmax in Beagle dog at 26.76 mg/kg, iv administered as single dose measured up to 24 hrs; assay type: ADME, organism-based, Canis lupus familiaris; settings: in vivo
# How it was run: (§2)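 Single intravenous dose. Mice were male C57BL/6J, 12 per route; tail-vein blood was collected under sodium heparin, with 3 mice sampled at each pair of times (0.083/2, 0.25/4, 0.5/8, 1/24 h). Dogs were male beagles (n=3); jugular blood was collected under K2 EDTA predose and at 0.083, 0.25, 0.5, 1, 2, 4, 6, 8 and 24 h. Plasma was prepared from the samples.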
# [3] = Metabolic stability in human liver microsomes assessed as parent compound remaining incubated for 45 mins in absence of NADPH by HPLC-MS/MS analysis; assay type: ADME, Microsome; settings: read-out: Stability
# How it was run: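 Incubation with mouse or human liver microsomes for 45 min, with or without NADPH. Remaining parent compound was quantified over time by HPLC-MS/MS and expressed as % remaining; intrinsic clearance is given in μL/min/mg protein.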
# [4] = molecular target: Prostaglandin G/H synthase 1 (Homo sapiens) (UniProt P23219); experiment: Inhibition of COX1 (unknown origin) at 10 uM
# [5] = Oral bioavailability in C57BL/6J mouse at 9.103 mg/kg administered as single dose measured up to 24 hrs; assay type: ADME, organism-based; settings: in vivo
# [6] = Toxicity in C57BL/6 mouse assessed as change in liver weight at 250 mg/kg, ip administered as single dose and measured after 15 days (reference value: 1.2 to 1.3 g); assay type: organism-based; settings: in vivo, 360 h, time 15 day; how it was run: as §1
# [7] = Toxicity in C57BL/6 mouse assessed as change in kidney weight at 100 mg/kg, ip administered as single dose and measured after 15 days (reference value: 0.3 g); assay type: organism-based; settings: in vivo, 360 h, time 15 day; how it was run: as §1
# [8] = Toxicity in C57BL/6 mouse assessed as change in body weight at 500 mg/kg, ip administered as single dose and measured after 15 days (reference value: 23.5 to 24.2 g); assay type: organism-based; settings: in vivo, 360 h, time 15 day; how it was run: as §1
# [9] = Toxicity in C57BL/6 mouse assessed as behavioral changes at 50 to 500 mg/kg, ip and measured upto 30 mins post administration; assay type: organism-based; settings: in vivo, 0.5 h, dose 50-500 mg/kg; how it was run: as §1
# [10] = molecular target: cGMP-inhibited 3',5'-cyclic phosphodiesterase 3A (Homo sapiens) (UniProt Q14432); experiment: Inhibition of PDE3A (unknown origin) at 10 uM
# cGMP-inhibited 3',5'-cyclic phosphodiesterase 3A (Homo sapiens), sequence (Q14432 whole entry): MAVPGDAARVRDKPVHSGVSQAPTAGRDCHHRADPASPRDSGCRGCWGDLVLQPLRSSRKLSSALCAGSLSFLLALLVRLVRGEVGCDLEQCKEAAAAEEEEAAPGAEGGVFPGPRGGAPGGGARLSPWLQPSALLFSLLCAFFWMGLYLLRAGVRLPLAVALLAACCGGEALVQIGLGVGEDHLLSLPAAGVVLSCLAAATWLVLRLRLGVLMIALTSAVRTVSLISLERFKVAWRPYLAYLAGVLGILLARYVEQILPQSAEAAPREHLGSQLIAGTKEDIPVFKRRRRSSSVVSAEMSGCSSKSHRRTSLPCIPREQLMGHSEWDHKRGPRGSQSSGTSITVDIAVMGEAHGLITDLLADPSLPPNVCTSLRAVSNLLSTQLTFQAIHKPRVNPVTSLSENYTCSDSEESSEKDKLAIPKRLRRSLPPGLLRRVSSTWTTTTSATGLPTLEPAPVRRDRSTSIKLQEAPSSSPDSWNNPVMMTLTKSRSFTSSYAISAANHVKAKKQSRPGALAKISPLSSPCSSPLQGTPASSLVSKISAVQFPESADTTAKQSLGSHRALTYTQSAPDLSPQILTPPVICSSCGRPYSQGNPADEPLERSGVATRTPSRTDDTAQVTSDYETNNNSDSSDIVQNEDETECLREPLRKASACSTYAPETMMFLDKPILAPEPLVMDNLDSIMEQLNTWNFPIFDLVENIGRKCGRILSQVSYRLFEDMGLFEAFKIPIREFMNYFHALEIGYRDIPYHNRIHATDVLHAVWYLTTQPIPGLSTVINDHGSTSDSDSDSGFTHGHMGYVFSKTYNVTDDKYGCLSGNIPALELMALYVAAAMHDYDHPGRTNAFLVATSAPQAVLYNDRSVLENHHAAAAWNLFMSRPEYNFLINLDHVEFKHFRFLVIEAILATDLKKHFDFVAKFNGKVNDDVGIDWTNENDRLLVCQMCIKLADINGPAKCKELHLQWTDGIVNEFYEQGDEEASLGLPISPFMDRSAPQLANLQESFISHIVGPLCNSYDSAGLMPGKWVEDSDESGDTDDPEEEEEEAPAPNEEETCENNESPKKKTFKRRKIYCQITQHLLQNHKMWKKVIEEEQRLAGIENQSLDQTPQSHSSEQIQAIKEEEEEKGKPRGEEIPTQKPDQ
# How it was run: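 Single-concentration safety screen at 10 μM across a 47-target panel. GPCRs were run in antagonist mode and enzymes in inhibitor mode.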
# [11] = Toxicity in C57BL/6 mouse assessed as change in spleen weight at 100 mg/kg, ip administered as single dose and measured after 15 days (reference value: 0.1 to 0.2 g); assay type: organism-based; settings: in vivo, 360 h, time 15 day; how it was run: as §1
# [12] = Total clearance in C57BL/6J mouse at 9.103 mg/kg, ip administered as single dose measured up to 24 hrs; assay type: ADME, organism-based; settings: in vivo
# How it was run: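 Male C57BL/6J mice, single IP dose. Tail-vein blood into sodium heparin for plasma. Twelve mice per route, three per pair of time points: 0.083 and 2 h, 0.25 and 4 h, 0.5 and 8 h, 1 and 24 h. Parameters derived from plasma concentration–time data.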
# [13] = MRT(0 to t) in C57BL/6J mouse at 0.711 mg/kg, iv administered as single dose measured up to 24 hrs; assay type: ADME, organism-based; settings: in vivo; how it was run: as §2
# [14] = AUCextra in C57BL/6J mouse at 0.711 mg/kg, iv administered as single dose measured up to 24 hrs; assay type: ADME, organism-based; settings: in vivo; how it was run: as §2
# [15] = Half life in Beagle dog at 26.76 mg/kg, iv administered as single dose measured up to 24 hrs; assay type: ADME, organism-based, Canis lupus familiaris; settings: in vivo; how it was run: as §2
# [16] = Acute toxicity in C57BL/6 mouse assessed as mortality at 500 mg/kg, ip administered as single dose and measured after 15 days; assay type: organism-based; settings: in vivo, 360 h, time 15 day
# How it was run: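 Single intraperitoneal injection (100 µL) into female C57BL/6 mice, with IP2 diluted in sterile PBS at 50, 100, 250 or 500 mg/kg; PBS-treated controls. Behaviour watched right after and at 30 min. Body weight followed every 2–3 days for 15 days. Euthanasia criterion was weight loss ≥20%. Liver, spleen and kidney weights taken at day 15.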
# [17] = Plasma protein binding in mouse assessed as unbound fraction at 2 uM by rapid equilibrium dialysis based LC-MS/MS analysis; assay type: ADME, cell-free
# How it was run: (§3)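 Binding was measured at 2 μM in triplicate by rapid equilibrium dialysis (8K MWCO). Quantification was by UPLC-MS/MS on a phenyl column in positive ESI MRM mode (m/z 727>567), with an ammonium formate pH 5 / 1,5-DMHA mobile phase at 50 °C. Both unbound fraction (fu) and % bound are reported.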
# [18] = AUCextra in Beagle dog at 26.76 mg/kg, iv administered as single dose measured up to 24 hrs; assay type: ADME, organism-based, Canis lupus familiaris; settings: in vivo; how it was run: as §2
# [19] = MRT(0 to t) in C57BL/6J mouse at 9.103 mg/kg, ip administered as single dose measured up to 24 hrs; assay type: ADME, organism-based; settings: in vivo
# How it was run: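 Single intraperitoneal dose in male C57BL/6J mice (12 per route). Tail-vein blood was collected under sodium heparin for plasma, with 3 mice sampled at each pair of times: 0.083/2, 0.25/4, 0.5/8 and 1/24 h. F denotes bioavailability.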
# MCA-205 = experiment: Antitumor activity against mouse wild type MCA-205 cells implanted in C57BL/6 mouse assessed as decrease in tumor growth pretreatment at 2.5 mg/kg,iv administered starting from day 7 post inoculation at five days interval upto 17 days relative to control; assay type: functional, organism-based; settings: time <= 17.0 day
# How it was run: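 MCA205 WT fibrosarcoma cells were inoculated subcutaneously into the right flank of female C57BL/6 mice. Dosing was 2.5 mg/kg iv from day 7 post-inoculation, repeated every 5 days until day 17; controls were untreated. Tumor area was recorded every 3–4 days up to ethical limits, and tumor size was measured at killing. Analysis was by one-way ANOVA.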
# [20] = Toxicity in C57BL/6 mouse assessed as change in body weight at 50 mg/kg, ip administered as single dose and measured after 15 days (reference value: 23.5 to 24.2 g); assay type: organism-based; settings: in vivo, 360 h, time 15 day; how it was run: as §1
# [21] = Toxicity in C57BL/6 mouse assessed as change in kidney weight at 500 mg/kg, ip administered as single dose and measured after 15 days (reference value: 0.3 g); assay type: organism-based; settings: in vivo, 360 h, time 15 day; how it was run: as §1
# [22] = Tmax in C57BL/6J mouse at 0.711 mg/kg, iv administered as single dose measured up to 24 hrs; assay type: ADME, organism-based; settings: in vivo; how it was run: as §2
# [23] = Toxicity in C57BL/6 mouse assessed as change in spleen weight at 50 mg/kg, ip administered as single dose and measured after 15 days (reference value: 0.1 to 0.2 g); assay type: organism-based; settings: in vivo, 360 h, time 15 day; how it was run: as §1
# [24] = Plasma protein binding in mouse at 2 uM by rapid equilibrium dialysis based LC-MS/MS analysis; assay type: ADME, cell-free; settings: read-out: PPB (converted); how it was run: as §3
smiles,measurement,setting,value
COc1ccc(-c2cc(=O)c3c(O)cc(OP(=O)([O-])[O-])c(-c4cc(-c5cc(=O)c6c(O)cc(OP(=O)([O-])[O-])cc6o5)ccc4OC)c3o2)cc1.[Na+].[Na+].[Na+].[Na+],Activity,[1],0.1 g
same,Tmax,[2],5 min
same,remaining at 0.75 h,[3],64.7%
same,inhibition,[4],52.8%
same,bioavailability,[5],86%
same,Activity,[6],0.9 g
same,Activity,[7],0.2 g
same,Activity,[8],20.4 g
same,Activity,[9],Non-Toxic
same,inhibition,[10],84.8%
same,Activity,[11],0.1 g
same,CL/F,[12],154 mL/min/kg
same,MRT last at 24 h,[13],54 min
same,%AUCextra,[14],15.2%
same,half-life,[15],228 min
same,Activity,[16],Non-Toxic
same,fraction unbound at 2 µM,[17],0.02
same,%AUCextra,[18],0.9%
same,MRT last at 24 h,[19],42 min
same,Activity,MCA-205,Active
same,Activity,[20],19.5 g
same,Activity,[21],0.2 g
same,Tmax,[22],5 min
same,Activity,[23],0.1 g
same,fraction unbound at 2 µM,[24],0.019
